What was measured:
[1] = melting temperature; fluorescence melt of hairpins on a sequencing array, two-state fit, raised by 9.35 °C to match UV melts; settings: sodium 0.088 M
Method in brief: (§1)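 On a sequenced MiSeq flow cell, library hairpins with annealed Cy3 and quencher oligos were imaged for Cy3 fluorescence in 2.5 °C steps up to 60 °C, in 50 mM Na-HEPES pH 8.0, 25 mM NaCl. Normalisation used pre-quench Cy3 and control constructs. Bootstrapped two-state fits gave melting temperature and folding enthalpy, combined by inverse variance across four replicates and with fitted temperatures raised by 9.35 °C to match UV melts.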

[2] = folding enthalpy; higher = less favourable; fluorescence melt of hairpins on a sequencing array, two-state fit; settings: sodium 0.088 M
Method in brief: as §1

GCGTTCAAACGC ((((....))))
Tm [1]: 53.1 °C
folding enthalpy [2]: -24.5 kcal/mol

GCGTTCACACGC ((((....))))
Tm [1]: 52.8 °C
folding enthalpy [2]: -22.6 kcal/mol

GCGTTCCACGC ((((...))))
Tm [1]: 59.7 °C
folding enthalpy [2]: -25.3 kcal/mol

GCGTTCGAAAGAAAACGC ((((((....)))..)))
Tm [1]: 49 °C
folding enthalpy [2]: -27.3 kcal/mol

GCGTTCGAAAGAAACCGC ((((((....)))..)))
Tm [1]: 36.9 °C
folding enthalpy [2]: -25.2 kcal/mol

GCGTTCGAAAGAATGCGC ((((((....)))..)))
Tm [1]: 57.3 °C
folding enthalpy [2]: -28.8 kcal/mol

GCGTTGAACGC ((((...))))
Tm [1]: 54.1 °C
folding enthalpy [2]: -18.2 kcal/mol

GCGTTGAGACGC ((((....))))
Tm [1]: 56.6 °C
folding enthalpy [2]: -29.7 kcal/mol

GCGTTGCAACGC ((((....))))
Tm [1]: 59 °C
folding enthalpy [2]: -33.5 kcal/mol

GCGTTGCGAAAGCAGAGC ((..(((....)))..))
Tm [1]: 63.4 °C
folding enthalpy [2]: -35.8 kcal/mol

GCGTTGCGAAAGCCAGGC ((.(.((....)).).))
Tm [1]: 40.3 °C
folding enthalpy [2]: -16.9 kcal/mol

GCGTTGCGAAAGCCGCGC (((..((....))..)))
Tm [1]: 63.3 °C
folding enthalpy [2]: -21.9 kcal/mol

GCGTTGCGAAAGCGCCGC (((..((....))..)))
Tm [1]: 58.4 °C
folding enthalpy [2]: -14.8 kcal/mol

GCGTTGCGAAAGCTAAGC ((.(.((....)).).))
Tm [1]: 59.2 °C
folding enthalpy [2]: -26.9 kcal/mol

GCGTTGCGAAAGCTATGC ((.(.((....)).).))
Tm [1]: 48.6 °C
folding enthalpy [2]: -23.7 kcal/mol

GCGTTGCGAAAGCTGCGC (((..((....))..)))
Tm [1]: 65.1 °C
folding enthalpy [2]: -36.3 kcal/mol

GCGTTGGGAAACCAGTGC ((..(((....)))..))
Tm [1]: 36.5 °C
folding enthalpy [2]: -24.1 kcal/mol

GCGTTGGGAAACCGATGC ((.(.((....)).).))
Tm [1]: 44 °C
folding enthalpy [2]: -25.9 kcal/mol

GCGTTGGGAAACTAACGC (((((.(....).)))))
Tm [1]: 55.5 °C
folding enthalpy [2]: -47.8 kcal/mol

GCGTTTACACGC ((((....))))
Tm [1]: 54.3 °C
folding enthalpy [2]: -23.2 kcal/mol

GCGTTTAGACGC ((((....))))
Tm [1]: 54 °C
folding enthalpy [2]: -27.3 kcal/mol

GCGTTTGAACGC ((((....))))
Tm [1]: 56.7 °C
folding enthalpy [2]: -20.3 kcal/mol

GCGTTTGCACGC ((((....))))
Tm [1]: 54.3 °C
folding enthalpy [2]: -19.1 kcal/mol

GCGTTTGGAAACAAACAC (.(((((....))))).)
Tm [1]: 40.6 °C
folding enthalpy [2]: -12.8 kcal/mol

GCGTTTGGAAACAAGTGC ((..(((....)))..))
Tm [1]: 31.4 °C
folding enthalpy [2]: -15.8 kcal/mol

GCGTTTTACGC ((((...))))
Tm [1]: 60.6 °C
folding enthalpy [2]: -23 kcal/mol

GCGTTTTGACGC ((((....))))
Tm [1]: 55.2 °C
folding enthalpy [2]: -25.2 kcal/mol

GCTAAACCGAAAGGTAGC (((..(((....))))))
Tm [1]: 44.5 °C
folding enthalpy [2]: -26.1 kcal/mol

GCTAAAGAAATTTAGC ((((((....))))))
Tm [1]: 41.7 °C
folding enthalpy [2]: -28.8 kcal/mol

GCTAACCGAAAGGTAGC (((.(((....))))))
Tm [1]: 55.3 °C
folding enthalpy [2]: -31.9 kcal/mol

GCTAACGAAAGTTGCAGC ((((((....)))..)))
Tm [1]: 39 °C
folding enthalpy [2]: -15.5 kcal/mol

GCTAACGGAAACGTCAGC (((.(((....))).)))
Tm [1]: 42.1 °C
folding enthalpy [2]: -26.6 kcal/mol

GCTAAGCGAAAGCCTGGC ((.(.((....)).).))
Tm [1]: 35.5 °C
folding enthalpy [2]: -17.9 kcal/mol

GCTAAGCGAAAGCGTCGC ((.(.((....)).).))
Tm [1]: 45.8 °C
folding enthalpy [2]: -14 kcal/mol

GCTAAGCGAAAGCTAGC (((.(((....))))))
Tm [1]: 56.1 °C
folding enthalpy [2]: -31.8 kcal/mol

GCTAAGCGAAAGCTCAGC (((.(((....))).)))
Tm [1]: 48 °C
folding enthalpy [2]: -31.6 kcal/mol

GCTAAGCGAAAGCTGTGC ((..(((....)))..))
Tm [1]: 48.6 °C
folding enthalpy [2]: -18.1 kcal/mol

GCTAAGCGAAAGCTTGGC ((.((((....)))).))
Tm [1]: 62.9 °C
folding enthalpy [2]: -34.3 kcal/mol

GCTAAGGGAAACCCTAGC ((((.((....)).))))
Tm [1]: 42.7 °C
folding enthalpy [2]: -32.5 kcal/mol

GCTAAGGGAAACCTCAGC (((.(((....))).)))
Tm [1]: 34.2 °C
folding enthalpy [2]: -27.4 kcal/mol

GCTAAGGGAAACTTTGGC ((.((.(....).)).))
Tm [1]: 27.9 °C
folding enthalpy [2]: -10.8 kcal/mol

GCTAATGCGAAAGCAAGC (((..(((....))))))
Tm [1]: 36.1 °C
folding enthalpy [2]: -16.4 kcal/mol

GCTAATGGAAACATCAGC (((.(((....))).)))
Tm [1]: 32.5 °C
folding enthalpy [2]: -22.2 kcal/mol

GCTAATGGAAACATTAGC (((((((....)))))))
Tm [1]: 56 °C
folding enthalpy [2]: -45.4 kcal/mol

GCTACACGAAAGTGAAGC (((.(((....))).)))
Tm [1]: 54.2 °C
folding enthalpy [2]: -35.3 kcal/mol

GCTACAGGAAACTGTGGC ((.((((....)))).))
Tm [1]: 51.8 °C
folding enthalpy [2]: -39 kcal/mol

GCTACATCGAAAGATAGC (((..(((....))))))
Tm [1]: 33.8 °C
folding enthalpy [2]: -16.7 kcal/mol

GCTACCCGAAAGGGAAGC (((.(((....))).)))
Tm [1]: 58.6 °C
folding enthalpy [2]: -32.5 kcal/mol

GCTACCCGAAAGGGCAGC (((.(((....))).)))
Tm [1]: 57.8 °C
folding enthalpy [2]: -32.9 kcal/mol

GCTACCGAAAGGTAAAGC ((((((....)))..)))
Tm [1]: 46.8 °C
folding enthalpy [2]: -19.8 kcal/mol

GCTACCGAAAGGTCAAGC ((((((....)))..)))
Tm [1]: 39.1 °C
folding enthalpy [2]: -14.9 kcal/mol

GCTACCGAAAGGTCAGC ((((((....))).)))
Tm [1]: 48.7 °C
folding enthalpy [2]: -21.4 kcal/mol

GCTACCGAAAGGTCTAGC ((((((....)))..)))
Tm [1]: 36.6 °C
folding enthalpy [2]: -14.9 kcal/mol

GCTACCGAAAGGTGAAGC ((((((....)))..)))
Tm [1]: 42 °C
folding enthalpy [2]: -19 kcal/mol

GCTACCGAAAGGTGCAGC ((((((....)))..)))
Tm [1]: 43.5 °C
folding enthalpy [2]: -12.6 kcal/mol

GCTACCGAAAGGTTGAGC ((((((....)))..)))
Tm [1]: 38.8 °C
folding enthalpy [2]: -18.2 kcal/mol

GCTACCGGAAACGGCAAC (.(.(((....))).).)
Tm [1]: 18.5 °C
folding enthalpy [2]: -8.04 kcal/mol

GCTACCGGAAACGGTAAC (.(((((....))))).)
Tm [1]: 37.2 °C
folding enthalpy [2]: -12.9 kcal/mol

GCTACGCGAAAGCATGGC ((.(.((....)).).))
Tm [1]: 37 °C
folding enthalpy [2]: -19.7 kcal/mol

GCTACGCGAAAGCCTAGC ((((.((....)).))))
Tm [1]: 45.6 °C
folding enthalpy [2]: -23.3 kcal/mol

GCTACGCGAAAGCGAAGC (((.(((....))).)))
Tm [1]: 57.5 °C
folding enthalpy [2]: -36.7 kcal/mol

GCTACGCGAAAGCGACGC ((..(((....)))..))
Tm [1]: 40.2 °C
folding enthalpy [2]: -15.1 kcal/mol

GCTACGCGAAAGCGAGC (((.(((....))))))
Tm [1]: 56.5 °C
folding enthalpy [2]: -15.8 kcal/mol

GCTACGCGAAAGCGGGGC ((..(((....)))..))
Tm [1]: 63.7 °C
folding enthalpy [2]: -20.7 kcal/mol

GCTACGCGAAAGCTAAGC (((..((....))..)))
Tm [1]: 38.8 °C
folding enthalpy [2]: -13.1 kcal/mol

GCTACGGGAAACCGTGGC ((.((((....)))).))
Tm [1]: 56.7 °C
folding enthalpy [2]: -38.2 kcal/mol

GCTACTCGAAAGAGGAGC (((.(((....))).)))
Tm [1]: 61.6 °C
folding enthalpy [2]: -37.4 kcal/mol

GCTAGACGAAAGTCAAGC (((.(((....))).)))
Tm [1]: 52.7 °C
folding enthalpy [2]: -30.4 kcal/mol

GCTAGACGAAAGTCGAGC (((.(((....))).)))
Tm [1]: 60.2 °C
folding enthalpy [2]: -32.9 kcal/mol

GCTAGAGGAAACTCCAGC (((.(((....))).)))
Tm [1]: 34.8 °C
folding enthalpy [2]: -22.2 kcal/mol

GCTAGCGAAAGCTCAAGC ((((((....)))..)))
Tm [1]: 38 °C
folding enthalpy [2]: -14 kcal/mol

GCTAGCGGAAACACTAGC (((((.(....).)))))
Tm [1]: 45.7 °C
folding enthalpy [2]: -32.2 kcal/mol

GCTAGCGGAAACGTTGGC ((.(.((....)).).))
Tm [1]: 39.6 °C
folding enthalpy [2]: -24.6 kcal/mol

GCTAGGACGAAAGTCAGC (((..(((....))))))
Tm [1]: 42.7 °C
folding enthalpy [2]: -16.6 kcal/mol

GCTAGGCGAAAGCAAAGC (((..((....))..)))
Tm [1]: 44.3 °C
folding enthalpy [2]: -19.2 kcal/mol

GCTAGGCGAAAGCCAAGC (((.(((....))).)))
Tm [1]: 56.1 °C
folding enthalpy [2]: -40 kcal/mol

GCTAGGCGAAAGCTTCGC ((.(.((....)).).))
Tm [1]: 36.2 °C
folding enthalpy [2]: -13.9 kcal/mol

GCTAGGGGAAACCCTAAC (.(((((....))))).)
Tm [1]: 32.1 °C
folding enthalpy [2]: -13.4 kcal/mol

GCTAGTCGAAAGACGAGC (((.(((....))).)))
Tm [1]: 57.6 °C
folding enthalpy [2]: -35.4 kcal/mol

GCTAGTGAAAACTAGC ((((((....))))))
Tm [1]: 56.9 °C
folding enthalpy [2]: -36.3 kcal/mol

GCTATACGAAAGTAAAGC (((.(((....))).)))
Tm [1]: 42.8 °C
folding enthalpy [2]: -28 kcal/mol

GCTATCCGAAAGGACAGC (((.(((....))).)))
Tm [1]: 49 °C
folding enthalpy [2]: -31.7 kcal/mol

GCTATCGAAAGATCAGC ((((((....))).)))
Tm [1]: 38.2 °C
folding enthalpy [2]: -20.6 kcal/mol

GCTATCGAAAGATCGAGC ((((((....)))..)))
Tm [1]: 29.7 °C
folding enthalpy [2]: -10.1 kcal/mol

GCTATCGAAAGATGAGC ((((((....))).)))
Tm [1]: 37.4 °C
folding enthalpy [2]: -27.1 kcal/mol

GCTATCGAAAGATTAAGC ((((((....)))..)))
Tm [1]: 34.6 °C
folding enthalpy [2]: -17.1 kcal/mol

GCTATCGGAAACAATAGC (((((.(....).)))))
Tm [1]: 35.1 °C
folding enthalpy [2]: -18.3 kcal/mol

GCTATCTCGAAAGAGAGC (((..(((....))))))
Tm [1]: 37.2 °C
folding enthalpy [2]: -16.7 kcal/mol

GCTATGCGAAAGCAACGC ((..(((....)))..))
Tm [1]: 39.1 °C
folding enthalpy [2]: -10.5 kcal/mol

GCTATGCGAAAGCAATGC ((..(((....)))..))
Tm [1]: 47.7 °C
folding enthalpy [2]: -16.5 kcal/mol

GCTATGCGAAAGCAGTGC ((..(((....)))..))
Tm [1]: 46.9 °C
folding enthalpy [2]: -19.1 kcal/mol

GCTATGCGAAAGCGGAGC (((..((....))..)))
Tm [1]: 53.6 °C
folding enthalpy [2]: -26.3 kcal/mol

GCTATGCGAAAGCTCAGC (((..((....))..)))
Tm [1]: 36.2 °C
folding enthalpy [2]: -19.1 kcal/mol

From the array DNA melting data of Ke et al. (doi:10.1101/2024.01.08.574731)
